Test results from ChEMBL document CHEMBL4004822, “Thienopyrimidinone Based Sirtuin-2 (SIRT2)-Selective Inhibitors Bind in the Ligand Induced Selectivity Pocket” (J Med Chem, 2017).

These molecules were tested against T1, NAD-dependent protein deacetylase sirtuin-2 (Homo sapiens) (UniProt Q8IXJ6) (assay: Inhibition of recombinant human C-terminal His-tagged SIRT2 (50 to 389 end residues) expressed in Escherichia coli at 10 uM using p53 derived (379 to 382 residues) fluorogenic peptide substrate RHKK(Ac)-AMC preincubated for 10 mins followed by substrate addition in presence of NAD+ by fluorescence assay relative to control).
T1 sequence (whole entry): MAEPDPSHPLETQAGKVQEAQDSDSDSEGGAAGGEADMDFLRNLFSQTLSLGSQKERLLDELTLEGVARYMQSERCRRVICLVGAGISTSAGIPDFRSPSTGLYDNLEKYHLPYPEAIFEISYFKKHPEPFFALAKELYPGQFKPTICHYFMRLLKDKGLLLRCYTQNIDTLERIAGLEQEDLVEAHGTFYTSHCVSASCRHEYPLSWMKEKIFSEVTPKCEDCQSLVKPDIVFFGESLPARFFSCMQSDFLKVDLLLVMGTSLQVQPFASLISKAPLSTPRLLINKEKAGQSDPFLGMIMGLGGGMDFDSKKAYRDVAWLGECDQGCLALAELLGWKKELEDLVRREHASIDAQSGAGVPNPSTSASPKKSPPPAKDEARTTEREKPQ
How it was run: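 Two-step fluorogenic assay with p53 379–382 RHKK(Ac)-AMC. Compound (from 10 mM DMSO stock) preincubated ~10 min with human SIRT before substrate addition. Developer then releases fluorophore, read at ex 360/em 460 nm.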

Structure (SMILES) | inhibition
O=c1c2c3c(sc2ncn1Cc1cccc(-c2ccccc2)c1)CC(NC1CCc2ccccc21)CC3 (centres undefined) | 45%
COc1ccccc1CCNC1CCc2c(sc3ncn(Cc4ccc(OC)c5ccccc45)c(=O)c23)C1 (centres undefined) | 69%
O=c1c2c3c(sc2ncn1Cc1ccc2ccccc2c1)CC(NCc1cccc(Cl)c1)CC3 (centres undefined) | 49%
COc1ccccc1NC1CCc2c(sc3ncn(Cc4ccc5ccccc5c4)c(=O)c23)C1 (centres undefined) | 36%
O=c1c2c3c(sc2ncn1Cc1cccc2cccnc12)CC(NCCN1CCOCC1)CC3 (centres undefined) | 53%
O=c1c2c3c(sc2ncn1Cc1cccc2cccnc12)CC(NCc1cncnc1)CC3 (centres undefined) | 75%
COc1ccccc1CCNC1CCc2c(sc3ncn(Cc4ccc5ccccc5c4)c(=O)c23)C1 (centres undefined) | 67%
O=c1c2c3c(sc2ncn1Cc1cccc2ccccc12)CC(NCC1CCOC1)CC3 (centres undefined) | 72%
O=c1c2c3c(sc2ncn1Cc1cccc2ccccc12)CC(Nc1ccc2c(c1)OCO2)CC3 (centres undefined) | 29%
COc1ccc(CNC2CCc3c(sc4ncn(Cc5ccccc5OC)c(=O)c34)C2)cc1 (centres undefined) | 67%
COc1cccc(NC2CCc3c(sc4ncn(Cc5cccc6cccnc56)c(=O)c34)C2)c1 (centres undefined) | 67%
O=c1c2c3c(sc2ncn1Cc1cccc2cccnc12)CC(Nc1ccc2c(c1)OCO2)CC3 (centres undefined) | 76%
COc1ccc(Cn2cnc3sc4c(c3c2=O)CCC(NCCNC(C)=O)C4)c2ccccc12 (centres undefined) | 58%
COc1ccccc1CCNC1CCc2c(sc3ncn(Cc4cccc5ccccc45)c(=O)c23)C1 (centres undefined) | 60%
COc1ccc(Cn2cnc3sc4c(c3c2=O)CCC(NCc2cccc(Cl)c2)C4)c2ccccc12 (centres undefined) | 6.5%
COc1ccccc1Cn1cnc2sc3c(c2c1=O)CCC(NCc1ccccn1)C3 (centres undefined) | 35%
O=c1c2c3c(sc2ncn1Cc1ccc2ccccc2c1)CC(NCc1ccccc1F)CC3 (centres undefined) | 51%
O=c1c2c3c(sc2ncn1Cc1cccc2cccnc12)CC(NCC1CCCO1)CC3 (centres undefined) | 58%
COc1cccc(Cn2cnc3sc4c(c3c2=O)CCC(NCc2ccccc2OC)C4)c1 (centres undefined) | 64%
O=c1c2c3c(sc2ncn1Cc1ccc2ccccc2c1)CC(NCCN1CCCC1)CC3 (centres undefined) | 52%
COc1ccccc1NC1CCc2c(sc3ncn(Cc4cccc5cccnc45)c(=O)c23)C1 (centres undefined) | 69%
O=c1c2c3c(sc2ncn1Cc1cccc2ccccc12)CC(NCc1cccc(F)c1)CC3 (centres undefined) | 65%
COc1cccc(NC2CCc3c(sc4ncn(Cc5cccc6ccccc56)c(=O)c34)C2)c1 (centres undefined) | 46%

Structure (SMILES) | inhibition
N#Cc1ccc(CNC2CCc3c(sc4ncn(Cc5cccc6ccccc56)c(=O)c34)C2)cc1 (centres undefined) | 66%
Cc1cccc(NC2CCc3c(sc4ncn(Cc5cccc6cccnc56)c(=O)c34)C2)c1 (centres undefined) | 62%
O=c1c2c3c(sc2ncn1Cc1ccccc1)CC(NC1CCc2ccccc21)CC3 (centres undefined) | 59%
COc1cccc(CNC2CCc3c(sc4ncn(Cc5cccc(OC)c5)c(=O)c34)C2)c1 (centres undefined) | 58%
COc1ccc(Cn2cnc3sc4c(c3c2=O)CCC(NCCN2CCOCC2)C4)c2ccccc12 (centres undefined) | 76%
COc1ccc2ccccc2c1Cn1cnc2sc3c(c2c1=O)CCC(NCCNC(C)=O)C3 (centres undefined) | 44%
O=c1c2c3c(sc2ncn1Cc1ccc2ccccc2c1)CC(NCc1ccc(Cl)cc1)CC3 (centres undefined) | 49%
COc1ccc(Cn2cnc3sc4c(c3c2=O)CCC(Nc2ccc(F)cc2)C4)c2ccccc12 (centres undefined) | 56%
Cc1nn(C)c(C)c1CNC1CCc2c(sc3ncn(Cc4ccccc4)c(=O)c23)C1 (centres undefined) | 32%
COc1ccc(Cn2cnc3sc4c(c3c2=O)CCC(Nc2ccc(C)cc2)C4)c2ccccc12 (centres undefined) | 35%
COc1cccc(NC2CCc3c(sc4ncn(Cc5cccc(-c6ccccc6)c5)c(=O)c34)C2)c1 (centres undefined) | 30%
COCCNC1CCc2c(sc3ncn(Cc4ccc(OC)c5ccccc45)c(=O)c23)C1 (centres undefined) | 70%
O=c1c2c3c(sc2ncn1Cc1cccc(-c2ccccc2)c1)CC(NCc1cccc(F)c1)CC3 (centres undefined) | 63%
COc1ccc(Cn2cnc3sc4c(c3c2=O)CCC(NCc2ccccc2Cl)C4)c2ccccc12 (centres undefined) | 65%
COc1cccc(NC2CCc3c(sc4ncn(Cc5ccc6ccccc6c5)c(=O)c34)C2)c1 (centres undefined) | 37%
O=c1c2c3c(sc2ncn1Cc1cccc(-c2ccccc2)c1)CC(NCc1cccc(Cl)c1)CC3 (centres undefined) | 43%
O=c1c2c3c(sc2ncn1Cc1cccc2cccnc12)CC(NC1CCCC1)CC3 (centres undefined) | 30%
COc1ccc(Cn2cnc3sc4c(c3c2=O)CCC(NCc2cccs2)C4)c2ccccc12 (centres undefined) | 71%
COc1ccc(CNC2CCc3c(sc4ncn(Cc5ccccc5OC)c(=O)c34)C2)cn1 (centres undefined) | 56%
COc1cccc(Cn2cnc3sc4c(c3c2=O)CCC(NCc2ccncc2)C4)c1 (centres undefined) | 59%
COc1ccc(Cn2cnc3sc4c(c3c2=O)CCC(NCc2cccc(F)c2)C4)c2ccccc12 (centres undefined) | 59%
O=c1c2c3c(sc2ncn1Cc1ccccc1)CC(NCc1cccnc1)CC3 (centres undefined) | 42%
Cc1cccc(NC2CCc3c(sc4ncn(Cc5cccc(-c6ccccc6)c5)c(=O)c34)C2)c1 (centres undefined) | 28%

Structure (SMILES) | inhibition
COc1cccc(Cn2cnc3sc4c(c3c2=O)CCC(NC2CCc3ccccc32)C4)c1 (centres undefined) | 64%
O=c1c2c3c(sc2ncn1Cc1cccc2ccccc12)CC(NCc1ccccc1)CC3 (centres undefined) | 66%
COc1ccc(CNC2CCc3c(sc4ncn(Cc5ccccc5)c(=O)c34)C2)cc1 (centres undefined) | 45%
COc1ccccc1Cn1cnc2sc3c(c2c1=O)CCC(NCCc1ccncc1)C3 (centres undefined) | 26%
O=c1c2c3c(sc2ncn1Cc1ccccc1)CC(NCc1ccccn1)CC3 (centres undefined) | 26%
Cc1cccc(NC2CCc3c(sc4ncn(Cc5ccc6ccccc6c5)c(=O)c34)C2)c1 (centres undefined) | 31%
O=c1c2c3c(sc2ncn1Cc1ccc2ccccc2c1)CC(NCc1cccc(F)c1)CC3 (centres undefined) | 56%
O=c1c2c3c(sc2ncn1Cc1cccc2ccccc12)CC(NCc1ccccc1F)CC3 (centres undefined) | 71%
O=c1c2c3c(sc2ncn1Cc1cccc2ccccc12)CC(NC1CCc2ccccc21)CC3 (centres undefined) | 58%
COc1cccc(Cn2cnc3sc4c(c3c2=O)CCC(NCc2c(C)nn(C)c2C)C4)c1 (centres undefined) | 14%
O=c1c2c3c(sc2ncn1Cc1cccc2cccnc12)CC(NCc1ccccc1F)CC3 (centres undefined) | 49%
O=c1c2c3c(sc2ncn1Cc1cccc2cccnc12)CC(NCC1CCOC1)CC3 (centres undefined) | 60%
COc1ccccc1CNC1CCc2c(sc3ncn(Cc4cccc5ccccc45)c(=O)c23)C1 (centres undefined) | 60%
COc1cccc(Cn2cnc3sc4c(c3c2=O)CCC(NCc2cccnc2)C4)c1 (centres undefined) | 27%
O=c1c2c3c(sc2ncn1Cc1ccc2ccccc2c1)CC(NC1CCOCC1)CC3 (centres undefined) | 52%
COc1ccccc1Cn1cnc2sc3c(c2c1=O)CCC(NCC1CCCO1)C3 (centres undefined) | 27%
O=c1c2c3c(sc2ncn1Cc1cccc2ccccc12)CC(NCc1cccs1)CC3 (centres undefined) | 54%
COc1ccc2ccccc2c1Cn1cnc2sc3c(c2c1=O)CCC(NCc1ccccc1Cl)C3 (centres undefined) | 40%
O=c1c2c3c(sc2ncn1Cc1cccc(-c2ccccc2)c1)CC(NCc1ccccc1Cl)CC3 (centres undefined) | 39%
COCCNC1CCc2c(sc3ncn(Cc4cccc5ccccc45)c(=O)c23)C1 (centres undefined) | 35%
Cc1noc(C)c1CNC1CCc2c(sc3ncn(Cc4ccc5ccccc5c4)c(=O)c23)C1 (centres undefined) | 67%
O=c1c2c3c(sc2ncn1Cc1ccccc1)CC(NCc1cncnc1)CC3 (centres undefined) | 18%
COc1cccc(Cn2cnc3sc4c(c3c2=O)CCC(NCCc2ccncc2)C4)c1 (centres undefined) | 39%

Structure (SMILES) | inhibition
O=c1c2c3c(sc2ncn1Cc1ccccc1)CC(NCCc1cccnc1)CC3 (centres undefined) | 27%
COc1ccc2ccccc2c1Cn1cnc2sc3c(c2c1=O)CCC(NCc1ccc(Cl)cc1)C3 (centres undefined) | 40%
O=c1c2c3c(sc2ncn1Cc1ccc2ccccc2c1)CC(NCC1CCOC1)CC3 (centres undefined) | 58%
COc1cccc(Cn2cnc3sc4c(c3c2=O)CCC(NCc2ccccn2)C4)c1 (centres undefined) | 18%
O=c1c2c3c(sc2ncn1Cc1cccc(-c2ccccc2)c1)CC(NCc1ccc(Cl)cc1)CC3 (centres undefined) | 56%
O=c1c2c3c(sc2ncn1Cc1cccc2ccccc12)CC(NCCN1CCCC1)CC3 (centres undefined) | 56%
COc1ccccc1CCNC1CCc2c(sc3ncn(Cc4c(OC)ccc5ccccc45)c(=O)c23)C1 (centres undefined) | 65%
O=c1c2c3c(sc2ncn1Cc1ccccc1)CC(NCc1ccncc1)CC3 (centres undefined) | 33%
CC(=O)NCCNC1CCc2c(sc3ncn(Cc4cccc5cccnc45)c(=O)c23)C1 (centres undefined) | 28%
CC(=O)NCCNC1CCc2c(sc3ncn(Cc4cccc5ccccc45)c(=O)c23)C1 (centres undefined) | 28%
COc1ccc2ccccc2c1Cn1cnc2sc3c(c2c1=O)CCC(NCc1ccccc1F)C3 (centres undefined) | 64%
COCCNC1CCc2c(sc3ncn(Cc4cccc5cccnc45)c(=O)c23)C1 (centres undefined) | 41%
O=c1c2c3c(sc2ncn1Cc1ccccc1)CC(NCCc1ccncc1)CC3 (centres undefined) | 18%
O=c1c2c3c(sc2ncn1Cc1cccc2ccccc12)CC(NC1CCOCC1)CC3 (centres undefined) | 59%
COc1ccc(NC2CCc3c(sc4ncn(Cc5cccc(-c6ccccc6)c5)c(=O)c34)C2)cc1 (centres undefined) | 31%
COc1cccc(CNC2CCc3c(sc4ncn(Cc5cccc6cccnc56)c(=O)c34)C2)c1 (centres undefined) | 78%
COc1ccc2ccccc2c1Cn1cnc2sc3c(c2c1=O)CCC(NCc1cncnc1)C3 (centres undefined) | 33%
COc1ccccc1CNC1CCc2c(sc3ncn(Cc4ccccc4)c(=O)c23)C1 (centres undefined) | 46%
COc1ccc2ccccc2c1Cn1cnc2sc3c(c2c1=O)CCC(NCc1cccc(Cl)c1)C3 (centres undefined) | 50%
COc1ccc2ccccc2c1Cn1cnc2sc3c(c2c1=O)CCC(Nc1ccc(F)cc1)C3 (centres undefined) | 44%
